Assay [1] deals with T1, TAK1 (Homo sapiens, UniProt O43318).
T1 sequence (O43318 1-606): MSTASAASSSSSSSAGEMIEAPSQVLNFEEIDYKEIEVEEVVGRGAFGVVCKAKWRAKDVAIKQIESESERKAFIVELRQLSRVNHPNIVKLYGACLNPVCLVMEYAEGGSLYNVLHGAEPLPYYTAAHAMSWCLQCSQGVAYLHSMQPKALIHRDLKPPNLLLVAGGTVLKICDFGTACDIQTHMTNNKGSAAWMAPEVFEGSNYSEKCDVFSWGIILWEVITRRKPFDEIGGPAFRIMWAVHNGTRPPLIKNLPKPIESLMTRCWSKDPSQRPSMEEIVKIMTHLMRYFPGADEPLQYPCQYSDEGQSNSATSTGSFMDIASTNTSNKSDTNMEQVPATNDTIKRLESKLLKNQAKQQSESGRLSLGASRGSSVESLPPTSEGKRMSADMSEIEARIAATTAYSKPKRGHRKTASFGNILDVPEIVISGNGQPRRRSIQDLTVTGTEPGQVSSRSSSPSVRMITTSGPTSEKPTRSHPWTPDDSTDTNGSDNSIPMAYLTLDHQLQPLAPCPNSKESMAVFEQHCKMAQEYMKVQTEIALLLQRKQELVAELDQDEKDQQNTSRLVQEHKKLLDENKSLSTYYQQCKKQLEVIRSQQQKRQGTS
Put plainly: KiNativ live-cell profiling in SK-CO-1 cells. The note with it: 1 μM. Format: binding.

The target in the next assay is T2, MAP2K5 (Homo sapiens, UniProt Q13163).
T2 sequence (Q13163 1-448): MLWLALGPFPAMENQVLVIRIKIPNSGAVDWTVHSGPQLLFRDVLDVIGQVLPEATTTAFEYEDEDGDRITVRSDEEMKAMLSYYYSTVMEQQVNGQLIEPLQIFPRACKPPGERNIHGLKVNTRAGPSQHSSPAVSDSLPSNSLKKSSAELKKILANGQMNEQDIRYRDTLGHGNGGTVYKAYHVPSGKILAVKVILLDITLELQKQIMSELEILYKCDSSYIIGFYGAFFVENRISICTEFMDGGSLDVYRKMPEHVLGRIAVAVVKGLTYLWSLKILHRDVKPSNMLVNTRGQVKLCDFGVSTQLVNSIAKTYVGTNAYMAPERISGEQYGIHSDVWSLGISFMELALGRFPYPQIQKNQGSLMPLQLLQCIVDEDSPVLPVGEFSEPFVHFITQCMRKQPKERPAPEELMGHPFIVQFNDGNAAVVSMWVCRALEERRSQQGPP
Put plainly: KiNativ live-cell profiling in SK-CO-1 cells. Format: binding. As to conditions: read-out: Inhibition (%) MAP2K5.

Another assay concerns the target T3, ARAF (Homo sapiens, UniProt P10398).
T3 sequence (P10398 1-606): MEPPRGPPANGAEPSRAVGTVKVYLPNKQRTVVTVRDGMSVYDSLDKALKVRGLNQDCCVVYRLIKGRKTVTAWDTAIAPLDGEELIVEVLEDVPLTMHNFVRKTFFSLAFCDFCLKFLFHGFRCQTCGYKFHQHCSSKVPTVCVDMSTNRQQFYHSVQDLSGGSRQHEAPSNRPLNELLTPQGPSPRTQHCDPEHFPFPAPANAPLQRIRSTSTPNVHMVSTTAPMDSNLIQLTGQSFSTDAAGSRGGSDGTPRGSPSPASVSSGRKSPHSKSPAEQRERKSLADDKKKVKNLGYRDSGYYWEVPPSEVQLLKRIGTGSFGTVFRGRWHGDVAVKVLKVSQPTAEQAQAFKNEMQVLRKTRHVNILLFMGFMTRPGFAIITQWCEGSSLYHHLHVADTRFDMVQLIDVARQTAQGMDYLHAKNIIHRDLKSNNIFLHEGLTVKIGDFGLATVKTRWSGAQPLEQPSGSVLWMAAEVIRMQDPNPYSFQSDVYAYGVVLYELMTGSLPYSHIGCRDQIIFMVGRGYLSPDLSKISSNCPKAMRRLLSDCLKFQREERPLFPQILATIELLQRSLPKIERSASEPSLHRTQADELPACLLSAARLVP
Kind of assay: KiNativ live-cell profiling in SK-CO-1 cells. Format: binding. The note with it: read-out: Inhibition (%) ARAF.

The next assay deals with T4, MAP2K6 (Homo sapiens, UniProt P52564).
T4 sequence (P52564 1-334): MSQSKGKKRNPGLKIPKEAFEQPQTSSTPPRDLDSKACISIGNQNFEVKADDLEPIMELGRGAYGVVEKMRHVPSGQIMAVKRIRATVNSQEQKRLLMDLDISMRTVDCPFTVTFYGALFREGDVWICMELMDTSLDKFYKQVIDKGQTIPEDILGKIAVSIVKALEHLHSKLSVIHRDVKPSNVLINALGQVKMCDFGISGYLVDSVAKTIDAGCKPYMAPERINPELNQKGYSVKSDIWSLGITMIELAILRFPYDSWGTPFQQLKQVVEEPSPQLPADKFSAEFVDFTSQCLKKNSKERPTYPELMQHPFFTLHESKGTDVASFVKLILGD
Put plainly: KiNativ live-cell profiling in SK-CO-1 cells. Type of assay: binding. As to conditions: read-out: Inhibition (%) MAP2K6.

The target in assay [2] is T1, TAK1. Kind of assay: Competitive pulldown of TAK1 with biotinylated probe 27 in H358 and H23 cells. The note with it: 10 μM compound, 6 h, washout, lysate + 1 μM 27. Format: cell-based. In a few lines: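 H358 and H23 NSCLC cells (KRAS G12C) were exposed to test compound at 1 or 10 μM for 6 h. Drug medium was removed, and cells were rinsed twice with cold PBS and lysed in MPER buffer. Lysates were incubated overnight at 4 °C with 1 μM biotinylated probe and pulled down on streptavidin beads. Recovered TAK1 was detected by immunoblotting.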

For assay [3], the system named is synovial fibroblasts from an RA patient (RA2159). Kind of assay: Cytokine secretion by activated RA synovial fibroblasts. Type of assay: cell-based, human. As to conditions: 3 μM; TNFα, IL-1α or Poly(I:C) activation. In short, it runs like this:
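Primary human RA synovial fibroblasts (lot RA2159) were seeded at 1000 cells/well, grown ~24 h, then starved overnight and ~4 h in 0.1% BSA. Pooled supernatants (duplicates) were diluted 1:3 for 48-analyte Luminex measurement and iMLR modeling.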

By inhibition is commonly meant the change of the read-out against control, counted positive when it falls.

In the case of `C=CC(=O)Nc1ccccc1Oc1nc(Nc2cnn(CCOC)c2)ncc1Cl` [Compound 25], the “binding to TAK1 in KiNativ assay” value on TAK1 [1] was “could not detect binding to TAK1”. Further, the inhibition at 1 µM on MAP2K5 is -59.6%; at ARAF, -15.8%; on MAP2K6, -21.6%. Also, the “blocking of labeling of TAK1 by 27” value at TAK1 [2] is “only partially blocked labeling of TAK1”. Moreover, the “normalization of induced cytokine secretion” value in assay [3] is “normalized cytokine secretion”.

These data come from paper PMC5484535 (Bioorganic & medicinal chemistry, 2016).
